From ChEMBL document CHEMBL2417530, “Coumarin derivatives protect against ischemic brain injury in rats” (Eur J Med Chem, 2013)
Active and inactive are the calls of the source. The calls are words filed in the database; no cut-off is given here.

Key:
[1] = tested on: Rattus norvegicus; experiment: In vivo neuroprotective activity in iv dosed Sprague-Dawley rat transient middle cerebral artery occlusion model assessed as suppression of neuronal loss in hippocampus measured 24 hrs post reperfusion by nissl staining assay; assay type: functional, organism-based
How it was run: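 After 60 min transient MCAO with iv treatment at reperfusion, rats were perfused at 24 h with PBS, then 4% buffered paraformaldehyde. Brains were paraffin-embedded and coronal sections stained with 0.5% cresyl fast violet (Nissl). Cortex and hippocampus were examined at 200×.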

[2] = tested on: PC-12; experiment: Neuroprotective activity in rat PC12 cells assessed as attenuation of oxygen-glucose deprivation-induced cellular damage at 10 uM by MTT assay relative to control; assay type: functional
How it was run: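 PC12 cells were seeded at 5×10^3/well for 24 h. OGD insult was low-glucose medium plus 5 mM sodium dithionite for 24 h, given together with 10 µM compound. MTT (5 mg/mL) was added for 4 h and absorbance read at 570 nm. Viability was expressed as % of full-medium control; n = 3.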

[3] = Cytotoxicity against rat PC12 cells assessed as cell proliferation at 10 uM by MTT assay relative to control; assay type: cell-based, PC-12; conditions: read-out: Activity
How it was run: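 PC12 cells were grown in DMEM with 5% FBS, 5% horse serum and 2 mM glutamine at 37 °C, 5% CO2. They were seeded at 5×10^3 cells/well for 24 h, then exposed to 10 µM compound in full medium. Viability was read by MTT (5 mg/mL, 4 h) at 570 nm as % of control absorbance; n = 3.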

[4] = tested on: Cortex; experiment: Drug uptake in Sprague-Dawley rat cortex at 2 x 10^-5 mol/kg, iv measured at 60 mins by LC-MS analysis; assay type: ADME, organism-based; conditions: in vivo, 1 h
How it was run: (§1)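 Male Sprague-Dawley rats (260-280 g, n = 4) given a single iv dose of 6 mg/kg. Blood was taken from the jugular vein into heparin tubes under ether, and plasma was spun out and stored at -70 °C. After saline perfusion, cortex was homogenized in 2 volumes of water. Samples were precipitated with acetonitrile with internal standard added and quantified by LC-MS against a weighted linear calibration.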

[5] = Volume of distribution in Sprague-Dawley rat cortex at 2 x 10^-5 mol/kg, iv by LC-MS analysis; assay type: ADME, organism-based; conditions: 2e-05 mol/kg; how it was run: as §1
[6] = AUC in Sprague-Dawley rat cortex at 2 x 10^-5 mol/kg, iv by LC-MS analysis; assay type: ADME, organism-based; conditions: 2e-05 mol/kg; how it was run: as §1
[7] = Cmax in Sprague-Dawley rat cortex at 2 x 10^-5 mol/kg, iv measured at 2 mins by LC-MS analysis; assay type: ADME, organism-based; conditions: 2e-05 mol/kg; how it was run: as §1
[8] = tested on: Rattus norvegicus; experiment: Anti-ischemia activity in Sprague-Dawley rat transient middle cerebral artery occlusion model assessed as inhibition of Bax protein expression in cerebral cortex at 1.5 to 6 mg/kg, iv measured 24 hrs post reperfusion by Western blot analysis relative to vehicle-treated control; assay type: functional, organism-based
How it was run: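 Rats underwent 60 min intraluminal right MCA occlusion under chloral hydrate, then reperfusion, with iv saline or drug (1.5, 3.0, 6.0 mg/kg) at reperfusion. At 24 h they were saline-perfused and cortex and hippocampus lysed in RIPA buffer. Protein was BCA-normalized, run on SDS-PAGE and blotted for Bcl-2, Bax, cleaved caspase-3 and β-actin with ECL detection; n = 4.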

## COc1cc(O)cc2oc(=O)c(N3CCN(C)CC3)c(C)c12
[1]
  Activity: Dose-dependent effect
[2]
  Activity: 66%
[3]
  viability at 10 µM: 101%
[4]
  Drug uptake: Not Active
[5]
  Vd: 12.3 L
[6]
  AUC: 0.0424 µg·h/mL
[7]
  Cmax: 0.122 µg/mL
[8]
  inhibition: Active
